Target: T1, recombinant Lyp (Homo sapiens, UniProt Q9Y2R2)
T1 sequence (Q9Y2R2 2-309): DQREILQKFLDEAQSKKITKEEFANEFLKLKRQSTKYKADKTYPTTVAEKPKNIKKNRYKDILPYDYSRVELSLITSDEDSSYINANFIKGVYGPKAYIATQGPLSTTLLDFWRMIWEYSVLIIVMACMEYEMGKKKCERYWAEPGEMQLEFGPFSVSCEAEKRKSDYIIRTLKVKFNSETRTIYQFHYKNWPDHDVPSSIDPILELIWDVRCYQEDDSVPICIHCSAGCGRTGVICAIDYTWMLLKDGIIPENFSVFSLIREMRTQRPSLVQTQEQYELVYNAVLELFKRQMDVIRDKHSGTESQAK
Assay: Lyp enzymatic assay, IC50 measurements
Type: biochemical
Details: compared with compound 7 (analogue lacks the nitro group)
Procedure, shortened: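 GST-fused Lyp catalytic domain (residues 2–309) was expressed in E. coli BL21 DE3 and purified by glutathione affinity and Superdex S-200. DiFMUP hydrolysis was measured at 48 μM substrate (Km) and 30°C in 20 mM Bis-Tris pH 6.0 (ionic strength 20 mM, NaCl) with 1 mM DTT, 1% PEG 8000 and 5% DMSO. Initial rates were read at ex 360/em 460 nm and corrected with a no-enzyme control. IC50 came from fitting relative activity against inhibitor concentration.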

SMILES: O=C(Nc1ccc(I)cc1C(=O)O)c1ccccc1 [2-benzamido-5-iodobenzoic acid]
- fold less inhibitory activity against Lyp: 157 fold
